In one experiment the test system is MCF7. Put plainly: Cytotoxicity against human MCF7 cells after 5 days by MTT assay. The conditions noted are these: MCF7, 120 h. It is filed as functional, cell-based.
Experiment [1] is described as follows: Cytotoxicity against human KB-3-1 cells after 5 days by MTT assay. In kind it is functional, cell-based. The conditions noted are these: KB 3-1, 120 h.
The test system of the next experiment is L929. Put plainly: Cytotoxicity against mouse L929 cells after 5 days by MTT assay. In kind it is functional, cell-based. The conditions noted are these: L929, 120 h. In general terms: Tetrazolium assays rely on reduction of a dye to a coloured formazan, in cell work by metabolically active cells.
The subject of another experiment is HUVEC. Kind of experiment: Cytotoxicity against human HUVEC cells after 5 days by MTT assay. In kind it is cell-based. The conditions noted are these: 120 h.
Another experiment has as its system Micrococcus luteus. Put plainly: Antimicrobial activity against Micrococcus luteus after 24 to 48 hrs by serial dilution technique. In kind it is functional.
The next experiment relates to Staphylococcus aureus. Kind of experiment: Antimicrobial activity against methicillin-resistant Staphylococcus aureus after 24 to 48 hrs by serial dilution technique. It is filed as functional.
For a further experiment, the system named is Escherichia coli. Kind of experiment: Antimicrobial activity against Escherichia coli after 24 to 48 hrs by serial dilution technique. It is filed as functional.
A short description of experiment [2]: Antimicrobial activity against Nocardia flava after 24 to 48 hrs by serial dilution technique. It is filed as functional.
The subject of experiment [3] is Chromobacterium violaceum. Put plainly: Antimicrobial activity against Chromobacterium violaceum after 24 to 48 hrs by serial dilution technique. In kind it is functional.
A further experiment deals with Pseudomonas aeruginosa. Put plainly: Antimicrobial activity against Pseudomonas aeruginosa after 24 to 48 hrs by serial dilution technique. It is filed as functional.
The test system of the next experiment is Mucor hiemalis. Put plainly: Antimicrobial activity against Mucor hiemalis after 24 to 48 hrs by serial dilution technique. In kind it is functional. The method in brief:
(§1)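 MIC by twofold (1:1) serial dilution in 96-well plates. Medium was MYC (1.0% glucose, 1.0% phytone peptone, 50 mM HEPES, pH 7.0), used for yeasts and fungi.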

Experiment [4] relates to Schizosaccharomyces pombe. Kind of experiment: Antimicrobial activity against Schizosaccharomyces pombe after 24 to 48 hrs by serial dilution technique. It is filed as functional. Put shortly: as §1
Another experiment relates to Rhodotorula glutinis. Kind of experiment: Antimicrobial activity against Rhodotorula glutinis after 24 to 48 hrs by serial dilution technique. It is filed as functional. Put shortly: as §1
A further experiment has as its system Wickerhamomyces anomalus. Kind of experiment: Antimicrobial activity against Pichia anamola after 24 to 48 hrs by serial dilution technique. It is filed as functional. The method in brief: as §1
For a further experiment, the system named is Candida albicans. Put plainly: Antimicrobial activity against Candida albicans after 24 to 48 hrs by serial dilution technique. In kind it is functional. The method in brief: as §1

≈ marks a conversion by molar mass, not a printed value.

For the molecule `CSC1=CC(=O)C(N)=C(Cl)C1=O` [HYALADIONE], the IC50 (commonly the concentration that inhibits the measured activity by half) is 1.23 µM in the experiment on MCF7, 3.93 µM in [1], 1.47 µM in the experiment on L929 and 2.21 µM in the experiment with HUVEC. Moreover, the minimum inhibitory concentration (MIC) – broadly, the lowest concentration that inhibits growth of the organism – is 3.3 µg/mL (≈ 16.2 µM) in the experiment with Micrococcus luteus; 0.83 µg/mL (≈ 4.08 µM) against Staphylococcus aureus; 33.3 µg/mL (≈ 164 µM) in the experiment on Escherichia coli; 3.3 µg/mL (≈ 16.2 µM) in experiment [2]; 2.1 µg/mL (≈ 10.3 µM) in [3]; 8.5 µg/mL (≈ 41.7 µM) against Pseudomonas aeruginosa. Besides, the MIC with Mucor hiemalis was 16.5 µg/mL (≈ 81 µM); in experiment [4], greater than 33.3 µg/mL; in the experiment on Rhodotorula glutinis it was 1.7 µg/mL (≈ 8.35 µM); in the experiment on Wickerhamomyces anomalus (Hansenula anomala), 33.3 µg/mL (≈ 164 µM); in the experiment with Candida albicans, greater than 33.3 µg/mL.

With `CN(C)[C@@H]1C(O)=C(C(N)=O)C(=O)[C@@]2(O)C(O)=C3C(=O)c4c(O)cccc4[C@@](C)(O)[C@H]3[C@H](O)[C@@H]12.Cl` [OXYTETRACYCLINE HYDROCHLORIDE], the MIC against Micrococcus luteus came to 0.104 µg/mL; in the experiment on Staphylococcus aureus, 0.104 µg/mL; with Escherichia coli it was 0.83 µg/mL; in experiment [2] it was 1.67 µg/mL; in [3], 0.21 µg/mL.

As for NYSTATIN, the minimal inhibitory concentration (MIC) stood at 1.67 µg/mL in the experiment with Mucor hiemalis; 1.67 µg/mL in experiment [4]; 0.42 µg/mL against Rhodotorula glutinis; 1.67 µg/mL in the experiment on Wickerhamomyces anomalus; 1.67 µg/mL against Candida albicans.

Source of the values: ChEMBL document CHEMBL2040741, “Hyaladione, an S-methyl cyclohexadiene-dione from Hyalangium minutum” (J Nat Prod, 2012).
